Experimental data reported in ChEMBL document CHEMBL2396529, “Synthesis and anticancer mechanism investigation of dual Hsp27 and tubulin inhibitors” (J Med Chem, 2013).
Activity calls are given as the source filed them. No cut-off for these calls is given here.

What follows are compounds tested against Heat shock protein beta-1 (Homo sapiens) (UniProt P04792) (assay: Inhibition of HSP27 (unknown origin) assessed as increase in DTT-induced insulin B chain aggregation at 5 uM incubated for 5 mins prior to DTT-treatment measured after 30 mins by spectrophotometric analysis relative to control). Conditions: not given.
Chain of Heat shock protein beta-1 (Homo sapiens) (P04792 whole entry): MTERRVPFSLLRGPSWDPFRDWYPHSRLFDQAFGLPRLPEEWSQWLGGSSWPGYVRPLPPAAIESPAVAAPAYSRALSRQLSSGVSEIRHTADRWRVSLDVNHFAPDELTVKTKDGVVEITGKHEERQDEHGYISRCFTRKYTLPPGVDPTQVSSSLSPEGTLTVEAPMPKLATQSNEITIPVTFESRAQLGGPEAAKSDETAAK

| SMILES | inhibition [%] |
| --- | --- |
| Cc1ccc(C)c(COc2cc(NC(=O)C3CCCCC3)ccc2N(C)S(C)(=O)=O)c1 | 29 |

These compounds were tested against Heat shock protein beta-1 (Homo sapiens) (UniProt P04792) (assay: Inhibition of HSP27 (unknown origin) assessed as increase in DTT-induced insulin B chain aggregation at 10 uM incubated for 5 mins prior to DTT-treatment measured after 30 mins by spectrophotometric analysis relative to control). Conditions: not given.

| SMILES | inhibition |
| --- | --- |
| CS(=O)(=O)Nc1ccc([N+](=O)[O-])cc1Oc1ccccc1 [NIMESULIDE] | inactive |
| Cc1ccc(C)c(COc2cc(NC(=O)c3ccc(I)cc3)ccc2N(C)S(C)(=O)=O)c1 | 28% |
| COc1ccc(C(=O)Nc2ccc(N(C)S(C)(=O)=O)c(OCc3cc(C)ccc3C)c2)cc1 | 30% |

These compounds were tested on SK-BR-3 (assay: Antiproliferative activity against human SKBR3 cells after 48 hrs by MTT assay). Conditions: SK-BR-3, 48 h.
Format: functional, cell-based
Outline: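 MTT assay on SKBR-3 cells (RPMI 1640, 10% heat-inactivated FBS, 37 °C, 5% CO2), seeded 24 h before dosing, then exposed 48 h to a concentration series in DMSO (final ≤0.1%) with vehicle-matched controls. Afterwards 0.5 mg/mL MTT for 2 h, formazan dissolved in DMSO, A570 read, six replicates. IC50 from nonlinear regression.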

| SMILES | IC50 [nM] |
| --- | --- |
| Cc1ccc(C(F)(F)F)cc1COc1cc(NC(=O)c2ccc3c(c2)OCO3)ccc1N(C)S(C)(=O)=O | 14700 |
| COc1ccc(OC)c(COc2cc(NC(=O)c3ccc(Br)cc3)ccc2N(C)S(C)(=O)=O)c1 | 3.51 |
| CCCCCCOc1cc(NC(=O)c2ccc3ccccc3c2)ccc1N(C)S(C)(=O)=O | 64300 |
| COc1ccc(C(=O)Nc2ccc(N(C)S(=O)(=O)C(F)(F)F)c(OCc3cc(C)ccc3C)c2)cc1 | 5320 |
| COc1ccc(OC)c(COc2cc(NC(=O)c3ccc4ccccc4c3)ccc2N(C)S(=O)(=O)C(F)(F)F)c1 | 200 |
| Cc1ccc(C)c(COc2cc(NC(=O)c3ccc4ccccc4c3)ccc2N(C)S(=O)(=O)C(F)(F)F)c1 | 41400 |
| CS(=O)(=O)Nc1ccc([N+](=O)[O-])cc1Oc1ccccc1 [NIMESULIDE] | 100000 |
| COc1ccc(C(=O)Nc2ccc(N(C)S(C)(=O)=O)c(OCc3cc(Cl)ccc3Cl)c2)cc1OC | 3730 |
| Cc1ccc(C)c(COc2cc(NC(=O)c3ccc(Br)cc3)ccc2N(C)S(=O)(=O)C(F)(F)F)c1 | 36400 |
| Cc1ccc(C(F)(F)F)cc1COc1cc(NC(=O)c2ccc(I)cc2)ccc1N(C)S(C)(=O)=O | 3500 |
| Cc1ccc(C)c(COc2cc(NC(=O)c3ccc4c(c3)OCO4)ccc2N(C)S(=O)(=O)C(F)(F)F)c1 | 21800 |
| CCCCCCOc1cc(NC(=O)c2ccc(OC)cc2)ccc1N(C)S(C)(=O)=O | 20000 |
| CCCCCCOc1cc(NC(=O)c2ccc(OC)c(OC)c2)ccc1N(C)S(C)(=O)=O | 100000 |
| COc1ccc(OC)c(COc2cc(NC(=O)c3ccc(OC)c(OC)c3)ccc2N(C)S(=O)(=O)C(F)(F)F)c1 | 550 |
| COc1ccc(C(=O)Nc2ccc(N(C)S(C)(=O)=O)c(OCc3cc(C(F)(F)F)ccc3C)c2)cc1OC | 16900 |
| CCCCCCOc1cc(NC(=O)c2ccc(Br)cc2)ccc1N(C)S(C)(=O)=O | 39900 |
| CN(c1ccc(NC(=O)c2ccc(I)cc2)cc1OCc1cc(Cl)ccc1Cl)S(C)(=O)=O | 660 |
| CN(c1ccc(NC(=O)c2ccc3c(c2)OCO3)cc1OCc1cc(Cl)ccc1Cl)S(C)(=O)=O | 2850 |
| COc1ccc(OC)c(COc2cc(NC(=O)c3ccc(OC)c(OC)c3)ccc2NS(C)(=O)=O)c1 | 11 |
| CN(c1ccc(NC(=O)c2ccc(Br)cc2)cc1OCc1cc(Cl)ccc1Cl)S(C)(=O)=O | 2290 |
| COc1ccc(C(=O)Nc2ccc(NS(C)(=O)=O)c(OCc3cc(OC)ccc3OC)c2)cc1 | 13.4 |

| SMILES | IC50 [nM] |
| --- | --- |
| COc1ccc(OC)c(COc2cc(NC(=O)c3ccc4c(c3)OCO4)ccc2N(C)S(C)(=O)=O)c1 | 7.52 |
| CCCCCCOc1cc(NC(=O)c2ccc(I)cc2)ccc1N(C)S(C)(=O)=O | 12700 |
| Cc1ccc(C)c(COc2cc(NC(=O)c3ccc(I)cc3)ccc2N(C)S(=O)(=O)C(F)(F)F)c1 | 13500 |
| COc1ccc(OC)c(COc2cc(NC(=O)c3ccc4ccccc4c3)ccc2NS(C)(=O)=O)c1 | 13.3 |
| Cc1ccc(C(F)(F)F)cc1COc1cc(NC(=O)c2ccc3ccccc3c2)ccc1N(C)S(C)(=O)=O | 18400 |
| COc1ccc(C(=O)Nc2ccc(N(C)S(C)(=O)=O)c(OCc3cc(Cl)ccc3Cl)c2)cc1 | 490 |
| Cc1ccc(C(F)(F)F)cc1COc1cc(NC(=O)c2ccc(Br)cc2)ccc1N(C)S(C)(=O)=O | 9490 |
| COc1ccc(C(=O)Nc2ccc(N(C)S(=O)(=O)C(F)(F)F)c(OCc3cc(C)ccc3C)c2)cc1OC | 39300 |
| CN(c1ccc(NC(=O)c2ccc3ccccc3c2)cc1OCc1cc(Cl)ccc1Cl)S(C)(=O)=O | 2210 |
| COc1ccc(OC)c(COc2cc(NC(=O)c3ccc4ccccc4c3)ccc2N(C)S(C)(=O)=O)c1 | 16.6 |
| COc1ccc(OC)c(COc2cc(NC(=O)c3ccc(Br)cc3)ccc2N(C)S(=O)(=O)C(F)(F)F)c1 | 470 |
| COc1ccc(OC)c(COc2cc(NC(=O)c3ccc(Br)cc3)ccc2NS(C)(=O)=O)c1 | 9.58 |
| COc1ccc(C(=O)Nc2ccc(N(C)S(C)(=O)=O)c(OCc3cc(C(F)(F)F)ccc3C)c2)cc1 | 2030 |
| CCCCCCOc1cc(NC(=O)c2ccc3c(c2)OCO3)ccc1N(C)S(C)(=O)=O | 28800 |
| COc1ccc(C(=O)Nc2ccc(N(C)S(=O)(=O)C(F)(F)F)c(OCc3cc(OC)ccc3OC)c2)cc1 | 110 |
| COc1ccc(OC)c(COc2cc(NC(=O)c3ccc(OC)c(OC)c3)ccc2N(C)S(C)(=O)=O)c1 | 2.61 |
| COc1ccc(OC)c(COc2cc(NC(=O)c3ccc(I)cc3)ccc2NS(C)(=O)=O)c1 | 11.8 |
| COc1ccc(OC)c(COc2cc(NC(=O)c3ccc4c(c3)OCO4)ccc2N(C)S(=O)(=O)C(F)(F)F)c1 | 710 |
| COc1ccc(OC)c(COc2cc(NC(=O)c3ccc4c(c3)OCO4)ccc2NS(C)(=O)=O)c1 | 35.2 |
| COc1ccc(OC)c(COc2cc(NC(=O)c3ccc(I)cc3)ccc2N(C)S(=O)(=O)C(F)(F)F)c1 | 510 |

Species: Bos taurus
Conditions: 100 uM

| SMILES | inhibition [%] |
| --- | --- |
| CS(=O)(=O)Nc1ccc([N+](=O)[O-])cc1Oc1ccccc1 [NIMESULIDE] | 14 |
